Measurements as given in ChEMBL document CHEMBL1154211, “Curcumin inhibits ACTH- and angiotensin II-stimulated cortisol secretion and Ca(v)3.2 current” (J Nat Prod, 2009).
Activity calls are given as the source filed them. The calls are words filed in the database; no cut-off is given here.

Legend:
[1] = target: T1, Potassium channel subfamily K member 2 (Bos taurus, UniProt Q8HY88); assay: Inhibition of TREK-1 K(+) channel in bovine AZF cells; type: cell-based
T1 sequence (Q8HY88 whole entry): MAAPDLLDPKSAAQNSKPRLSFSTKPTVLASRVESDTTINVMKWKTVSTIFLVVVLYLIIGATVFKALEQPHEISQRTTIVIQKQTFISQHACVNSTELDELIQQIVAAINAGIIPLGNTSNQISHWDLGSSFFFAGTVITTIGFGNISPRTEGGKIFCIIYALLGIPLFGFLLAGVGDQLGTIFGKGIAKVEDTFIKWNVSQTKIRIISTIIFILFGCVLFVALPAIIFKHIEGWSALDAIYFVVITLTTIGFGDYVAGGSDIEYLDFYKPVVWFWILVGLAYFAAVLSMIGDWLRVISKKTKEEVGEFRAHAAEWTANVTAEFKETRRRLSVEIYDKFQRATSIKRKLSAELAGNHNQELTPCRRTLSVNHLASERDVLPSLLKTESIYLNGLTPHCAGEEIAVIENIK

AZF [2] = assay: Inhibition of 8CPT-cAMP-induced cortisol secretion in bovine AZF cells at 1 to 20 uM after 1 hr by EIA; type: functional, cell-based; conditions: Bos taurus
Procedure, shortened: (§1)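 Bovine adrenal zona fasciculata cells from 2–3-yr steers were plated on fibronectin-coated dishes in DMEM/F12 with 10% FBS and antioxidants for 24 h. They were then switched to serum-free DMEM/F12 with BSA, ascorbate, tocopherol, insulin and transferrin, and treated with 250 µM 8CPT-cAMP ± curcumin (1–20 µM). Medium cortisol was measured by EIA in duplicate from duplicate samples, as mean ± SEM.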

[3] = Inhibition of 8CPT-cAMP-induced cortisol secretion in bovine AZF cells at 10 uM after 24 hrs by EIA; type: functional; conditions: Bos taurus; procedure, shortened: as §1
AZF [4] = assay: Inhibition of Cav3.2 channel in bovine AZF cells at 5 uM by cell patch clamp assay; type: cell-based; conditions: Bos taurus
Procedure, shortened: (§2)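 Whole-cell T-type Ca2+ currents were recorded from bovine AZF cells 2–12 h after plating (10–15 pF, <15 µm). The pipette held CsCl/BAPTA/MgATP at pH 7.2, and the bath held TEA-Cl with 20 mM Ca2+ at pH 7.4. Current was recorded in standard saline, then the cell was superfused with 5, 10 or 20 µM curcumin, and % inhibition of current amplitude was measured (n = 4–6).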

[5] = Inhibition of ACTH-stimulated cortisol secretion in bovine AZF cells after 24 hrs by EIA; type: functional, Bos taurus
AZF [6] = assay: Inhibition of Cav3.2 channel in bovine AZF cells at 20 uM by cell patch clamp assay; type: cell-based; conditions: Bos taurus; procedure, shortened: as §2
[7] = Inhibition of ACTH-induced CYP11a1 mRNA expression in bovine AZF cells at 10 uM after 24 hrs using [alpha32P]dCTP labeled probes by Northern blot analysis; type: functional; conditions: Bos taurus
Procedure, shortened: (§3)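 Steer AZF cells ((5–8) × 10^6 per dish, fibronectin-coated) were plated 24 h with serum, then held in serum-free supplemented DMEM/F12. They were preincubated 10 min with curcumin (10 µM), then given 2 nM ACTH for 24 h. Total RNA (10 µg/lane) was run on a denaturing gel and Northern blotted with bovine CYP11a1 or StAR probes. Bands were quantified by phosphorimaging as % control, with 18S rRNA as loading reference and ≥2 experiments.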

[8] = Inhibition of 8CPT-cAMP-induced cortisol secretion in bovine AZF cells at 10 uM after 1 hr by EIA; type: functional; conditions: Bos taurus; procedure, shortened: as §1
[9] = Inhibition of ACTH-stimulated cortisol secretion in bovine AZF cells at 10 uM after 2 hrs by EIA; type: functional; conditions: Bos taurus
Procedure, shortened: (§4)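 AZF cells were taken from steer adrenals and plated 24 h on fibronectin in serum-containing DMEM/F12 with antioxidants, then moved to serum-free supplemented DMEM/F12. They were exposed to ACTH(1–24) ± curcumin (1–20 µM) for 0.5, 2 or 24 h. Collected media were assayed for cortisol by EIA, in duplicate from duplicate samples, as mean ± SEM.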

[10] = Inhibition of ACTH-stimulated cortisol secretion in bovine AZF cells at 10 uM after 2 4 hrs by EIA; type: functional; conditions: Bos taurus; procedure, shortened: as §4
AZF [11] = assay: Inhibition of ACTH-stimulated cortisol secretion in bovine AZF cells at 1 to 20 uM after 0.5 hrs by EIA; type: functional, cell-based; conditions: Bos taurus; procedure, shortened: as §4
[12] = Inhibition of ACTH-stimulated cortisol secretion in bovine AZF cells after 3 hrs by EIA; type: functional, Bos taurus
[13] = Inhibition of Ang2-stimulated cortisol secretion in bovine AZF cells at 20 uM after 2 hrs by EIA; conditions: Bos taurus
[14] = Inhibition of ACTH-stimulated cortisol secretion in bovine AZF cells at 10 uM after 0.5 hrs by EIA; type: functional; conditions: Bos taurus; procedure, shortened: as §4
AZF [15] = assay: Inhibition of Cav3.2 channel in bovine AZF cells at 10 uM by cell patch clamp assay; type: cell-based; conditions: Bos taurus; procedure, shortened: as §2
[16] = Inhibition of ACTH-induced StAR mRNA expression in bovine AZF cells at 10 uM after 24 hrs using [alpha32P]dCTP labeled probes by Northern blot analysis; type: functional; conditions: Bos taurus; procedure, shortened: as §3
[17] = Induction of cortisol secretion in bovine AZF cells at 20 uM after 0.5 to 24 hrs by EIA relative to control; type: functional, Bos taurus
Procedure, shortened: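 AZF cells from adrenal glands of 2–3 yr steers were plated 24 h on fibronectin in DMEM/F12 with 10% FBS, tocopherol, selenite and ascorbate. Medium was then switched to serum-free DMEM/F12 with BSA, ascorbate, tocopherol, insulin and transferrin, with or without compound, at 37 °C. Media were collected at 0.5, 2 and 24 h, and cortisol was measured by EIA (duplicates of duplicate samples, mean ± SEM).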

IC50 [1]: 930 nM
SMILES: COc1cc(/C=C/C(=O)CC(=O)/C=C/c2ccc(O)c(OC)c2)ccc1O [CURCUMIN]
inhibition (AZF [2]): Active
inhibition at 10 µM [3]: 96.8%
inhibition (AZF [4]): 31.9%
inhibition (INH) [5]: 92%
inhibition (AZF [6]): 53.3%
inhibition at 10 µM [7]: 59%
inhibition at 10 µM [8]: 92.9%
inhibition at 10 µM [9]: 92.4%
inhibition at 10 µM [10]: 91%
inhibition (AZF [11]): Active
inhibition (INH) [12]: 89%
inhibition at 20 µM [13]: 94.5%
inhibition at 10 µM [14]: 81.1%
inhibition (AZF [15]): 41%
inhibition at 10 µM [16]: 99%
fold change (FC) [17]: 2
